Source: ChEMBL document CHEMBL1126550, “Nanomolar-affinity, non-peptide oxytocin receptor antagonists” (J Med Chem, 1993)

Legend:
[1] = molecular target: Vasopressin V2 receptor (Rattus norvegicus, UniProt Q00788); assay: Inhibition of radioligand [3H]-AVP binding to the vasopressin V2 receptor in rat kidney tissue
Outline: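 [3H]AVP (80–90 Ci/mmol) at 2 nM competed on crude membranes from male rat kidney medulla (V2 sites). Equilibrium 30 min at 30 °C in 100 mM Tris-HCl, 5 mM MgCl2, 0.1% BSA, 50 μM PMSF, 50 μg/mL bacitracin, pH 8.0. Nonspecific binding with 10 μM unlabeled AVP. Glass-fiber filtration. IC50 by linear regression of % inhibition vs log concentration, seven concentrations.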

[2] = molecular target: T1, Oxytocin receptor (Homo sapiens, UniProt P30559); assay: Tested against human uterine OT receptor
T1 sequence (P30559 whole entry): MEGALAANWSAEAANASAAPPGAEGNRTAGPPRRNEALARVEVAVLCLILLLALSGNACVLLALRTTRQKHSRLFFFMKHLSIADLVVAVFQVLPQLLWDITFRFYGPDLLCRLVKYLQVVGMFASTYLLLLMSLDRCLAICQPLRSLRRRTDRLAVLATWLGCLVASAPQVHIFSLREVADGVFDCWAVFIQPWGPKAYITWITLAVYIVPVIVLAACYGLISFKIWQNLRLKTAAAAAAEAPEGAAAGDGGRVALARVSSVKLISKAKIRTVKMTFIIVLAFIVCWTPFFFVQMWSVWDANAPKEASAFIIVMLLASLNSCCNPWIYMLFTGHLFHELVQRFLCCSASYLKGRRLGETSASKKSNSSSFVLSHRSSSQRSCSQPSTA

[3] = tested on: Rattus norvegicus; assay: Tested for inhibition of OT-stimulated uterine activity in the rat after an intravenous dose; format: functional
[4] = molecular target: T2, Oxytocin receptor (Rattus norvegicus, UniProt P70536); assay: Inhibition of radioligand [3H]oxytocin binding at the oxytocin (OT) receptor in rat uterine tissue
T2 sequence (P70536 whole entry): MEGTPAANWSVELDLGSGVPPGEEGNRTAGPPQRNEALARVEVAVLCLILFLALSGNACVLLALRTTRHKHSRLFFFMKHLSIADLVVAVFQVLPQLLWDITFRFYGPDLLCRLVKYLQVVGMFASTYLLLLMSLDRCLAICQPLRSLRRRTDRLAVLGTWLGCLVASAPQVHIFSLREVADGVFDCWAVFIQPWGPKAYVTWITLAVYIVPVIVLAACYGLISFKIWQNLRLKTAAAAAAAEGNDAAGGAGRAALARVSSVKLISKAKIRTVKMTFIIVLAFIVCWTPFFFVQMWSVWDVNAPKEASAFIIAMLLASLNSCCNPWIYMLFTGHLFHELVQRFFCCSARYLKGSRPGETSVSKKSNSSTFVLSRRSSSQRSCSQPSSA
Outline: (§1)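 Uteri taken from rats given diethylstilbestrol dipropionate (0.3 mg/kg ip, 18–24 h before), crude membranes. 1 nM [3H]OT (30–60 Ci/mmol), equilibrium 60 min at 22 °C in 50 mM Tris-HCl, 5 mM MgCl2, 0.1% BSA, pH 7.4. Nonspecific binding with 1 mM unlabeled OT. Filtered on glass fiber. Initial single-concentration screen, then IC50 from seven concentrations by linear regression.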

[5] = species on record: Rattus norvegicus; assay: Tested for antagonistic activity in isolated rat uterus; format: functional; conditions: read-out: pA2 (converted)
[6] = molecular target: T2, Oxytocin receptor; assay: Tested against rat uterine OT receptor; outline: as §1
[7] = molecular target: Vasopressin V1 receptor (Rattus norvegicus, UniProt P48974+P30560); assay: Inhibition of radioligand [3H]AVP binding to the vasopressin V1 receptor in rat liver tissue
Outline: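 Crude membranes from male rat liver (V1 sites) competed with 1 nM [3H]AVP (80–90 Ci/mmol). Equilibrium 30 min, 30 °C, buffer 100 mM Tris-HCl, 5 mM MgCl2, 0.1% BSA, 50 μM PMSF, 50 μg/mL bacitracin, pH 8.0. 10 μM unlabeled AVP for nonspecific binding. Filtration through glass-fiber filters. IC50 from linear regression over seven concentrations.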

Vasopressin V2 receptor, sequence (Q00788 whole entry): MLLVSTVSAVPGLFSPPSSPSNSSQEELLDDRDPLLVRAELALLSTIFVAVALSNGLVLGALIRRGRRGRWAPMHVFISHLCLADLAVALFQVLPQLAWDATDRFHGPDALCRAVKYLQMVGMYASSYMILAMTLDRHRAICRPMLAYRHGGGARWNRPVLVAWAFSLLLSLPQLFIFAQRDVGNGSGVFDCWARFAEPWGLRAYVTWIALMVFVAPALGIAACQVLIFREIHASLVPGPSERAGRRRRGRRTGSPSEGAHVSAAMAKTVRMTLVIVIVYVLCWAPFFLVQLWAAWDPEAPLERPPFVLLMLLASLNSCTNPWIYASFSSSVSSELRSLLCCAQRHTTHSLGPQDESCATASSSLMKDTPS

IC50 [1]: 17000 nM
Ki [2]: 61 nM
IC50 [4]: 52 nM
Ki [6]: 26 nM
IC50 [7]: 5600 nM
Compound: CC1(C)[C@@H]2CC[C@@]1(CS(=O)(=O)N1CCC3(CCc4ccccc43)CC1)[C@@H](NC(=O)Cc1c[nH]cn1)C2
AD50 [3]: 1.5 mg/kg
Kb [5]: 11.7 nM
